Experimental findings from ChEMBL document CHEMBL3784931, “Synthesis and evaluation of novel angiotensin II receptor 1 antagonists as anti-hypertension drugs” (Bioorg Med Chem, 2016) are described below.

The test has as its target T1, Type-1 angiotensin II receptor A (Rattus norvegicus, UniProt P25095).
T1 sequence (P25095 whole entry): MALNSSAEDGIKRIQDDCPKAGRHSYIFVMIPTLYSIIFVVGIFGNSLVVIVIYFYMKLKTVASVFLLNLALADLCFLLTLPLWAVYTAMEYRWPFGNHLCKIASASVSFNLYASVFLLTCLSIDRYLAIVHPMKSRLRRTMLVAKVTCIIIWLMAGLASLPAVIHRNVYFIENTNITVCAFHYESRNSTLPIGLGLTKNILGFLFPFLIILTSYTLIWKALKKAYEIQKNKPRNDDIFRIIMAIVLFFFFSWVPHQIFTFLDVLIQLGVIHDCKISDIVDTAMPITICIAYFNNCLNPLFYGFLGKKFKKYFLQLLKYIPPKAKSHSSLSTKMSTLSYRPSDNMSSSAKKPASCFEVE
The test can be described thus: Displacement of [125I]-Ang II from Angiotensin 2 type-1A receptor in rat vascular smooth muscle cells after 150 mins by gamma counting method. Summed up: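 Rat vascular smooth muscle cells (passages 3–6) were seeded at 10⁶ cells/well and grown at 37 °C in 5% CO₂. Nonspecific binding was taken with 1 µM Ang II. Cells were washed three times, lysed 10 min in 0.1 M NaOH, and bound radioactivity was gamma counted.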

One may read the IC50 as the concentration needed to halve the response being measured. In general, Ki refers to a measure of affinity in units of concentration, obtained from inhibition or displacement. The compound `CCCCc1nc(Cl)c(CO)n1Cc1ccc(-c2ccccc2-c2noc(=O)[nH]2)cc1` came in with an IC50 of 5.94 nM and a Ki of 4.3 nM.
